Test results published in ChEMBL document CHEMBL1124018, “Synthesis and pharmacological properties of "soft drug" derivatives related to perhexiline” (J Med Chem, 1988).

The compounds below were run against T1, Adrenergic receptor alpha-1 (Rattus norvegicus, UniProt P15823+P23944+P43140) (assay: Alpha adrenergic receptor activity in rat aorta).
T1 sequence (P15823 whole entry): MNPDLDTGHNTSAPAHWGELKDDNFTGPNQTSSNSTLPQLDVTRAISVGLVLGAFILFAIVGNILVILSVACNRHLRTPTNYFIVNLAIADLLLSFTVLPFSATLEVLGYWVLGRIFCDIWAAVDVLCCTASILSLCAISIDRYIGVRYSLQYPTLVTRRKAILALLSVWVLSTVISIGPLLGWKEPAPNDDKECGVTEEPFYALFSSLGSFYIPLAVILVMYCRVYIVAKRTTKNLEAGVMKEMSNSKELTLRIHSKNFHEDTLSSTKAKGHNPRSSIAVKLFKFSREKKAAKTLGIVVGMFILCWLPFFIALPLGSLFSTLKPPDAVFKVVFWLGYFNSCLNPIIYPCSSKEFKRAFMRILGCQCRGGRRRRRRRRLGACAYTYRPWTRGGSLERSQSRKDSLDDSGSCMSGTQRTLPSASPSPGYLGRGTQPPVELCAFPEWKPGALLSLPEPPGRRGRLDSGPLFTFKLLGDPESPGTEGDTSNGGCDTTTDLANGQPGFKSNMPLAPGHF
T1 sequence (P23944 whole entry): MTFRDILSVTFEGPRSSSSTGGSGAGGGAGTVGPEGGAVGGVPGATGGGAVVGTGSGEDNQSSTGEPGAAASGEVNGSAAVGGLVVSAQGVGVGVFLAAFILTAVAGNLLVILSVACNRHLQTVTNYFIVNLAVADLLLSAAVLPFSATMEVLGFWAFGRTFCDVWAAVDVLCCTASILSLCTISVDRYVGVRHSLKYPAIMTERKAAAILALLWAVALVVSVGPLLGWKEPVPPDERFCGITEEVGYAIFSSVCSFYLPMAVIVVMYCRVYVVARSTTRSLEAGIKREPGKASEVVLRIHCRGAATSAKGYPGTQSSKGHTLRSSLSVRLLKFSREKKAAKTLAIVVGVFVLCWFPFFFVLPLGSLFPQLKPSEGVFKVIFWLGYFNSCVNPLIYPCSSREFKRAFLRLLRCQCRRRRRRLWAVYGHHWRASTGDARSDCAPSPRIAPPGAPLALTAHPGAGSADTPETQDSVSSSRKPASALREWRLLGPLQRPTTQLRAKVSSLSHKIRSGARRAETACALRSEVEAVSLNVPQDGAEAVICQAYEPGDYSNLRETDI
T1 sequence (P43140 whole entry): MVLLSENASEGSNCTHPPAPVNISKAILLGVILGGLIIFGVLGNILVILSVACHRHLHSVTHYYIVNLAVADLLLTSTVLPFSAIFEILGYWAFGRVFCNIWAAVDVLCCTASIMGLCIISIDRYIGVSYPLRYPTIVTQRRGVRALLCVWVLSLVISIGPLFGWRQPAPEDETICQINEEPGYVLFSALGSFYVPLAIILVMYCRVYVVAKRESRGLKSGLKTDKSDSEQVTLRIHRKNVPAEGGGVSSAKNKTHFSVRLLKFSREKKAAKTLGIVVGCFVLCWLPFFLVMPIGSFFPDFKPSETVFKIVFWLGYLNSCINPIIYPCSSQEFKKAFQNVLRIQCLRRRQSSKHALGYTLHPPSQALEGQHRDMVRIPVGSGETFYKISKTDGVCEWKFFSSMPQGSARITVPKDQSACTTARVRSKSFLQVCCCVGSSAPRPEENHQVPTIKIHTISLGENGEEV
Type: tissue-based
Outline: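 Rat aortic strips held at 2 g resting tension, stabilized about 1 h. Propranolol 10^-6 M for 30 min to block β-receptors. Isometric contraction recorded. Tissues primed with an agonist level giving 70-80% of maximal response, then washed every 15 min for 60 min. Two cumulative norepinephrine curves (10^-10–10^-7 M), with ascorbic acid 1.13 × 10^-5 M present, run before and after 30 min antagonist preincubation. One antagonist concentration per preparation. Reported as pA2.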

SMILES | pA2
COc1ccc(CCN(C)CC(=O)NC(c2ccccc2)C2CCCCC2)cc1OC.O=C(O)C(=O)O (stereo not drawn) | 6.5
CN(CC(=O)NC(c1ccccc1)C1CCCCC1)CC1COc2ccccc2O1.O=C(O)C(=O)O (stereo not drawn) | 6.15
O=C(NCc1ncc[nH]1)C(c1ccccc1)C1CCCCC1.O=C(O)C(=O)O (stereo not drawn) | 5.2
O=C(CCc1ncc[nH]1)NC(c1ccccc1)C1CCCCC1.O=C(O)C(=O)O (stereo not drawn) | 4.2
O=C(CC1=NCCN1)NC(c1ccccc1)C1CCCCC1.O=C(O)C(=O)O (stereo not drawn) | 5.8
O=C(NCCC1=NCCN1)C(c1ccccc1)C1CCCCC1.O=C(O)C(=O)O (stereo not drawn) | 5.7
O=C(NCCN1CCOCC1)C(c1ccccc1)C1CCCCC1.O=C(O)C(=O)O (stereo not drawn) | 4.5
O=C(Cc1ncc[nH]1)NC(c1ccccc1)C1CCCCC1.O=C(O)C(=O)O (stereo not drawn) | 5.9
O=C(NCCN1CCCCC1)C(c1ccccc1)C1CCCCC1.O=C(O)C(=O)O (stereo not drawn) | 6
O=C(NCCc1ncc[nH]1)C(c1ccccc1)C1CCCCC1.O=C(O)C(=O)O (stereo not drawn) | 5.4
O=C(CCC1=NCCN1)NC(c1ccccc1)C1CCCCC1.O=C(O)C(=O)O (stereo not drawn) | 5.4
Cl.O=C(NC1CCCCN1)C(c1ccccc1)C1CCCCC1 (stereo not drawn) | 5.5
CCN(CC)CCNC(=O)C(c1ccccc1)C1CCCCC1.Cl (stereo not drawn) | 5.4
Cl.O=C(NCC1=NCCN1)C(c1ccccc1)C1CCCCC1 (stereo not drawn) | 6.1
NCC(=O)NC(c1ccccc1)C1CCCCC1.O=C(O)/C=C\C(=O)O (stereo not drawn) | 4.5
O=C(NCc1c[nH]cn1)C(c1ccccc1)C1CCCCC1.O=C(O)/C=C\C(=O)O (stereo not drawn) | 4.1
CN(CC(=O)NC(c1ccccc1)C1CCCCC1)C1CCCCC1.O=C(O)/C=C\C(=O)O (stereo not drawn) | 6.7
CN(C(=O)CNC1CCCCC1)C(c1ccccc1)C1CCCCC1.O=C(O)/C=C\C(=O)O (stereo not drawn) | 5.3
O=C(CNCC1COc2ccccc2O1)NC(c1ccccc1)C1CCCCC1.O=C(O)/C=C\C(=O)O (stereo not drawn) | 6
O=C(Cc1c[nH]cn1)NC(c1ccccc1)C1CCCCC1.O=C(O)/C=C\C(=O)O (stereo not drawn) | 5.3
COc1ccccc1N1CCN(CCC(=O)NC(c2ccccc2)C2CCCCC2)CC1.O=C(O)/C=C\C(=O)O (stereo not drawn) | 6
CN(CC(=O)N(C)C(c1ccccc1)C1CCCCC1)C1CCCCC1.O=C(O)/C=C\C(=O)O (stereo not drawn) | 4.5
O=C(NCCNC1CCCCC1)C(c1ccccc1)C1CCCCC1 (stereo not drawn) | 6.6
O=C(CNC1CCCCC1)NC(c1ccccc1)C1CCCCC1 (stereo not drawn) | 6.5
CCN(CC)CC(=O)NC(c1ccccc1)C1CCCCC1 (stereo not drawn) | 6
O=C(CCCNC1CCCCC1)NC(c1ccccc1)C1CCCCC1 (stereo not drawn) | 5.8
O=C(CCNC1CCCCC1)NC(c1ccccc1)C1CCCCC1 (stereo not drawn) | 6.1
C1CCC(C(CC2CCCCN2)C2CCCCC2)CC1 (stereo not drawn) [PERHEXILINE] | 6.7
